ChEMBL document CHEMBL1143247, “Vesicular monoamine transporter substrate/inhibitor activity of MPTP/MPP+ derivatives: a structure-activity study” (J Med Chem, 2008)

Key:
[1] = target: Synaptic vesicular amine transporter (Bos taurus, UniProt Q27963); experiment: Inhibition of dopamine uptake at VMAT in bovine chromaffin granule ghosts
Procedure, shortened: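 Resealed bovine chromaffin granule ghosts preincubated 10 min at 30 °C in 0.3 M sucrose, 10 mM HEPES, 5 mM Mg-ATP, 5 mM MgSO₄, 100 µg/mL catalase, pH 7.0. Inhibitor then added for 2 min before starting uptake with DA. Aliquots taken at 6 min intervals, pelleted, washed and extracted in 0.1 M HClO₄. Intragranular catecholamines measured by HPLC-EC. Ki obtained by fitting typically 4–5 inhibitor × 6 DA concentrations to a competitive model. Errors are fitting standard errors.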

[2] = target: Synaptic vesicular amine transporter (Bos taurus) (UniProt Q27963); experiment: Ratio of Km for dopamine uptake at VMAT in bovine chromaffin granule ghosts to Ki for VMAT in bovine chromaffin granule ghosts
Procedure, shortened: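 Ratio of Km for DA to Ki for the inhibitor. Both were determined on the same ghost preparation for each compound, to normalize day-to-day variation in DA Km between preparations. Ki comes from DA-uptake competition in resealed bovine chromaffin granule ghosts (5 mM Mg-ATP, pH 7.0, 30 °C, HPLC-EC read-out). Km for DA comes from initial uptake rates fitted to Michaelis–Menten.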

[3] = substrate: CN1CC=C(c2ccccc2)CC1; experiment: (§1) Activity of VMAT in bovine chromaffin granule ghosts assessed as drug uptake; conditions: Bos taurus
Procedure, shortened: (§2)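 Resealed bovine adrenal chromaffin granule ghosts, prepared fresh from frozen membrane stores, preincubated 10 min at 30 °C in 0.3 M sucrose, 10 mM HEPES, 5 mM Mg-ATP, 5 mM MgSO₄, 100 µg/mL catalase, pH 7.0. Test substrate added without DA. Aliquots taken at 6 min intervals, diluted into ice-cold sucrose/HEPES, pelleted, washed, extracted with 0.1 M HClO₄. Intragranular substrate measured by HPLC-UV. Km and Vmax come from Michaelis–Menten fits of initial rates at 12 substrate concentrations.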

[4] = substrate: C[n+]1ccc(-c2cccc(O)c2)cc1; experiment: as §1; conditions: Bos taurus; procedure, shortened: as §2
[5] = substrate: C[n+]1ccc(-c2ccccc2)cc1; experiment: as §1; conditions: Bos taurus; procedure, shortened: as §2
[6] = substrate: C[n+]1ccc(-c2ccc(O)cc2)cc1; experiment: as §1; conditions: Bos taurus; procedure, shortened: as §2
[7] = substrate: Cc1ccc(-c2cc[n+](C)cc2)cc1; experiment: as §1; conditions: Bos taurus; procedure, shortened: as §2
[8] = substrate: COc1ccc(-c2cc[n+](C)cc2)cc1; experiment: as §1; conditions: Bos taurus; procedure, shortened: as §2

Molecule	Ki [1] [µM]	Dopamine Km / inhibitor Ki ratio [2]	further results
CN1CC=C(c2ccccc2)CC1	52.5		
CN1CC=C(c2ccccc2N)CC1	193	0.1	
C[n+]1ccc(-c2ccc(O)cc2)cc1	82	0.7	
CN1CC=C(c2cccc(O)c2)CC1	25.8	1.7	
C[n+]1ccc(-c2ccc(C(F)(F)F)cc2)cc1	33.8	1.3	
C=C(CN1CCC(c2ccccc2)CC1)c1ccccc1	16.4	1.8	
C[n+]1ccc(-c2cccc(C(F)(F)F)c2)cc1	24.6	1.8	
C[n+]1ccc(-c2ccc(Cl)cc2)cc1	7.6	5.8	
C[N+]1=CC=C(c2ccccc2)CC1	53	0.7	
C[n+]1ccc(-c2ccccc2)cc1	92		
C[n+]1ccc(-c2ccc(F)cc2)cc1	51.3	1	
Cc1ccccc1-c1cc[n+](C)cc1	95	0.3	
C=C(C[n+]1ccc(-c2ccccc2)cc1)c1ccc(-c2ccccc2)cc1	4.5	11.3	
COC(=O)[C@H]1[C@H]2C[C@@H]3c4[nH]c5cc(OC)ccc5c4CCN3C[C@H]2C[C@@H](OC(=O)c2cc(OC)c(OC)c(OC)c2)[C@@H]1OC [RESERPINE]	0.001		
C=C(C[n+]1ccc(-c2ccc(O)cc2)cc1)c1ccc(Br)cc1	0.5	41.5	
COc1ccc(-c2cc[n+](C)cc2)cc1	106	0.2	
Cc1ccccc1C1=CCN(C)CC1	38.4		
C=C(CN1CCN(c2ccccc2)CC1)c1ccccc1	1.4	24.1	

Molecule	Ki [1] [µM]	Dopamine Km / inhibitor Ki ratio [2]	further results
C[n+]1cccc(-c2ccc(O)cc2)c1	338	0.1	
COc1cc2c(cc1OC)C1CC(=O)C(CC(C)C)CN1CC2 (centres undefined) [TETRABENAZINE]	0.004		
C=C(C[n+]1ccc(-c2ccc(OC)cc2)cc1)c1ccccc1	2.8	8.7	
C=C(C[n+]1ccc(-c2ccccc2)nc1)c1ccccc1	13.4	2.7	
Cc1c[n+](C)ccc1-c1ccc(O)cc1	65	0.8	
Cc1ccc(-c2cc[n+](C)cc2)cc1	51.8	1	
CN1CC=C(c2cccc(Cl)c2)CC1	27.7	1.6	
C[n+]1ccc(-c2cccc(O)c2)cc1	2.4	9.7	
COc1ccc2c3c([nH]c2c1)[C@H]1C[C@H]2[C@H](C[C@@H](O)[C@H](OC)[C@H]2C(=O)O)CN1CC3	10		
C[n+]1ccc(-c2cccc(Cl)c2)cc1	46.3	1.1	
CN1CC=C(c2ccc(O)cc2)CC1	134	0.3	
C=C(C[n+]1ccc(-c2cccc(O)c2)cc1)c1ccc(I)cc1	0.4	55	
C=C(C[n+]1ccc(C2CCCCC2)cc1)c1ccccc1	53	0.7	
C=C(C[n+]1ccc(-c2ccccc2)cc1)c1ccccc1	38.4	0.9	
CN1CC=C(c2ccc(F)cc2)CC1	49.7	0.9	
C[n+]1cccc(-c2cccc(O)c2)c1	36.6	1.2	
Synaptic vesicular amine transporter (Bos taurus), Q27963 (protein) MALSELALLRRLQESRHSRKLILFIVFLALLLDNMLLTVVVPIIPSYLYSIEHEKDALEIQTAKPGLTASAPGSFQNIFSYYDNSTMVTGNSTDHLQGALVHEATTQHMATNSSSASSDCPSEDKDLLNENVQVGLLFASKATVQLLTNPFIGLLTNRIGYPIPMFTGFCIMFISTVMFAFSRTYAFLLIARSLQGIGSSCSSVAGMGMLASVYTDDEERGNAMGIALGGLAMGVLVGPPFGSVLYEFVGKTAPFLVLAALVLLDGAIQLFVLQPSRVQPESQKGTPLTTLLRDPYILIAAGSICFANMGIAMLEPALPIWMMETMCSHKWQLGVAFLPASVSYLIGTNVFGILAHKMGRWLCALLGMIIVGMSILCIPLAKNIYGLIAPNFGVGFAIGMVDSSMMPIMGYLVDLRHVSVYGSVYAIADVAFCMGYAIGPSAGGAIAKAIGFPWLMTIIGIIDILFAPLCFFLRSPPAKEEKMAILMDHNCPIKTKMYTQNSSQSHPIGEDEESESD			Km [3]: 409 µM; Vmax [3]: 1.7 nmol/mg/min; Km [4]: 8.4 µM; Vmax [4]: 1.9 nmol/mg/min; Km [5]: 73 µM; Vmax [5]: 1.4 nmol/mg/min; Km [6]: 107 µM; Vmax [6]: 1.6 nmol/mg/min; Km [7]: 41.3 µM; Vmax [7]: 0.9 nmol/mg/min; Km [8]: 135 µM; Vmax [8]: 1.6 nmol/mg/min
